# Assay results reported in ChEMBL document CHEMBL6078633, “Covalent Inhibitors of S100A4 Block the Formation of a Pro-Metastasis Non-Muscle Myosin 2A Complex” (J Med Chem, 2024).
# pIC50: −log10 of the molar value. The source made the active and inactive calls. The rule behind the calls is not given here.
# Experiments:
# Homo sapiens = species on record: Homo sapiens; assay: Inhibition of S100A11-AN2 interaction (unknown origin) by HTRF analysis
# Method in brief: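 TR-FRET peptide-displacement assays run in parallel: S100A4 with MPN (NMII-mimicking) peptide, and S100A11 with AnII-mimicking peptide, both with 1 mM calcium. Duplicate dose-response in two independent experiments; top concentration 100 μM or 48.75 μM depending on series. IC50 fitted from percentage inhibition against solvent controls.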
# HEK293 [1] = assay: Inhibition of wild type C-terminal halo-tagged S100A4-nanoluc-fused NMII interaction (unknown origin) expressed in HEK293 cells using nano-glo as substrate incubated for 24 hrs by Nano-bret assay; type: cell-based; settings: Homo sapiens
# HEK293 [2] = assay: Inhibition of C-terminal halo-tagged S100A4 C81S mutant-nanoluc-fused NMII interaction (unknown origin) expressed in HEK293 cells using nano-glo as substrate incubated for 24 hrs by Nano-bret assay; type: cell-based; settings: Homo sapiens
# Method in brief: (§1)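 S100A4 wild-type or C81S construct co-expressed with NMII fusion in HEK293 cells, run in parallel. Inhibitors given at a single 30 μM for 24 h with HaloTag 618 ligand in phenol-red-free 4% serum medium. NanoGlo substrate added. Background-corrected 618/460 nm BRET ratio compared with DMSO-treated cells.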
# HEK293 [3] = assay: Inhibition of C-terminal halo-tagged S100A4 C81S mutant-nanoluc-fused NMII interaction (unknown origin) expressed in HEK293 cells using nano-glo as substrate incubated for 24 hrs by Nano-bret assay relative to control; type: cell-based; settings: Homo sapiens, dose or concentration not given here; method in brief: as §1
# HeLa = assay: Inhibition of cell migration in human HeLa cells assessed as reduction in wound healing at 8 uM incubated for 36 hrs by incucyte live-cell imager; type: functional, cell-based
# Method in brief: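 HeLa or A549 cells seeded in collagen-coated 96-well plates to near confluency. Monolayer scratched, then medium replaced with medium containing various inhibitor concentrations. Plates imaged every 2 h for 36 h in an Incucyte. Wound area measured with an image-analysis wound healing tool.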
# [4] = Aqueous solubility of compound in PBS buffer at pH 7.4; type: physicochemical
# Method in brief: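 Aqueous solubility measured in PBS pH 7.4 by an outside contract laboratory.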
# [5] = Permeability of compound in MDCK-MDR1 cells; type: ADME, cell-based, Canis lupus familiaris; settings: dog
# Method in brief: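 Permeability and P-gp efflux measured by transit across MDCK-MDR1 cell monolayers by an outside contract laboratory.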
# [6] = Inhibition of S100A4-NMII interaction (unknown origin) by HTRF analysis; parameters: species or system Homo sapiens
# Method in brief: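 TR-FRET peptide-displacement assays run in parallel: S100A4 with MPN (NMII-mimicking) peptide, and S100A11 with AnII-mimicking peptide, both with 1 mM calcium. IC50 fitted from percentage inhibition against solvent controls.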
# Protein S100-A4 = Protein S100-A4 (Homo sapiens, UniProt P26447); assay: Inhibition of S100A4 (unknown origin) in presence of GSH by HTRF analysis
# Protein S100-A4, sequence (P26447 whole entry): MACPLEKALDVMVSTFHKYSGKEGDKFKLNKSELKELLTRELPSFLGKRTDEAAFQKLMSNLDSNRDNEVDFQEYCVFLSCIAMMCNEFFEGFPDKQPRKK
compound,measurement,setting,value
O=C(NC1CCCc2ccccc21)[C@H]1C[C@H](c2ccccc2)CN1C(=O)CCl (some centres not stated),inhibition,Homo sapiens,inactive
same,inhibition,HEK293 [1],Active
same,inhibition,HEK293 [2],Active
same,inhibition,HEK293 [3],< 60%
same,inhibition,HeLa,Active
same,solubility,[4],soluble
same,permeability,[5],Permeable
CN1CCCC(NC(=O)[C@H]2C[C@H](c3ccccc3)CN2C(=O)CCl)C1=O (some centres not stated),pIC50,[6],> 6.00
same,inhibition,Homo sapiens,inactive
COc1cccc(N2CC(NC(=O)[C@H]3C[C@H](c4ccccc4)CN3C(=O)CCl)CC2=O)c1 (some centres not stated),pIC50,[6],> 6.00
same,inhibition,Homo sapiens,inactive
Cc1ccc(S(=O)(=O)/C=C/C#N)cc1,pIC50,Protein S100-A4,< 4.70
O=C1Nc2ccccc2C1NC(=O)[C@H]1C[C@H](c2ccccc2)CN1C(=O)CCl (some centres not stated),pIC50,[6],> 6.00
same,inhibition,Homo sapiens,inactive
N#CCc1ccc(NC(=O)[C@H]2C[C@H](c3ccccc3)CN2C(=O)CCl)cc1,pIC50,[6],> 6.00
same,inhibition,Homo sapiens,inactive
O=C(Nc1cccc(Cl)c1)[C@H]1C[C@H](c2ccccc2)CN1C(=O)CCl,pIC50,[6],5.54
same,pIC50,Protein S100-A4,5.34
same,inhibition,HEK293 [1],Active
same,inhibition,HEK293 [2],Active
same,inhibition,HEK293 [3],< 60%
same,inhibition,HeLa,Active
